Experimental data from ChEMBL document CHEMBL1121399, “Synthesis of 5-[(methylthio)methyl]-2'-deoxyuridine, the corresponding sulfoxide and sulfone, and their 5'-phosphates: antiviral effects and thymidylate synthetase inhibition” (1980).
Values after ≈ are worked out from the molar mass of the structure shown.

How the values were obtained:
Assay type in all cases: functional
Oryctolagus cuniculus [1] = species on record: Oryctolagus cuniculus; experiment: Tested for its antimetabolic activity by measuring the concentration required for [Me-3H] dThd incorporation into host cell DNA by 50%; settings: read-out: ID50 (the source's name)
Outline: (§1)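 Primary rabbit kidney (PRK) cell cultures; incorporation of [methyl-3H]thymidine or [2-14C]2'-deoxyuridine into host cell DNA measured in presence of compound; value is concentration (µg/mL) reducing label incorporation by 50%; concentrations up to 400 µg/mL.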

Oryctolagus cuniculus [2] = species on record: Oryctolagus cuniculus; experiment: Tested for its antiviral activity in primary rabbit kidney (PRK) cell cultures inoculated with herpes simplex type 1 virus; range 4-10
Outline: (§2)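 Primary rabbit kidney (PRK) cell cultures infected with HSV; inhibition of virus-induced cytopathogenicity scored; ID50 (µg/mL) is concentration reducing cytopathogenicity by 50%; means over three HSV-1 strains (KOS, F, McIntyre) or three HSV-2 strains (Lyons, 196, G), range across strains shown; top concentration 400 µg/mL.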

Oryctolagus cuniculus [3] = species on record: Oryctolagus cuniculus; experiment: Tested for its antimetabolic activity by measuring the concentration required for [2-14C]- Urd incorporation into host cell DNA by 50%; settings: read-out: ID50 (the source's name); outline: as §1
Oryctolagus cuniculus [4] = species on record: Oryctolagus cuniculus; experiment: Tested for its antiviral activity in primary rabbit kidney (PRK) cell cultures inoculated with herpes simplex type 2 virus; outline: as §2
Oryctolagus cuniculus [5] = species on record: Oryctolagus cuniculus; experiment: Tested for its antiviral activity in primary rabbit kidney (PRK) cell cultures inoculated with vaccinia virus
Oryctolagus cuniculus [6] = species on record: Oryctolagus cuniculus; experiment: Tested for its antiviral activity in primary rabbit kidney (PRK) cell cultures inoculated with herpes simplex type 1 virus; outline: as §2
Oryctolagus cuniculus [7] = species on record: Oryctolagus cuniculus; experiment: Tested for its antiviral activity in primary rabbit kidney (PRK) cell cultures inoculated with herpes simplex type 2 virus; range 0.2-0.4; outline: as §2

CSCc1cn([C@H]2C[C@H](O)[C@@H](CO)O2)c(=O)[nH]c1=O
IC50 (Oryctolagus cuniculus [1]): 100 µg/mL (≈ 347 µM)
ID50 (Oryctolagus cuniculus [2]): 6 µg/mL (≈ 20.8 µM)
IC50 (Oryctolagus cuniculus [3]): > 400 µg/mL
ID50 (Oryctolagus cuniculus [4]): 4 µg/mL (≈ 13.9 µM)
ID50 (Oryctolagus cuniculus [5]): 200 µg/mL (≈ 694 µM)

C[S+]([O-])Cc1cn([C@H]2C[C@H](O)[C@@H](CO)O2)c(=O)[nH]c1=O (some centres not stated)
ID50 (Oryctolagus cuniculus [6]): >400 µg/mL
ID50 (Oryctolagus cuniculus [4]): >400 µg/mL

CS(=O)(=O)Cc1cn([C@H]2C[C@H](O)[C@@H](CO)O2)c(=O)[nH]c1=O
IC50 (Oryctolagus cuniculus [1]): 300 µg/mL (≈ 937 µM)
ID50 (Oryctolagus cuniculus [6]): 4 µg/mL (≈ 12.5 µM)
IC50 (Oryctolagus cuniculus [3]): > 400 µg/mL
ID50 (Oryctolagus cuniculus [4]): >400 µg/mL
ID50 (Oryctolagus cuniculus [5]): 200 µg/mL (≈ 624 µM)

O=c1[nH]c(=O)n([C@H]2C[C@H](O)[C@@H](CO)O2)cc1I [IDOXURIDINE]
IC50 (Oryctolagus cuniculus [1]): 2.5 µg/mL (≈ 7.06 µM)
ID50 (Oryctolagus cuniculus [7]): 0.3 µg/mL (≈ 0.847 µM)
ID50 (Oryctolagus cuniculus [6]): 0.15 µg/mL (≈ 0.424 µM)
IC50 (Oryctolagus cuniculus [3]): 1.2 µg/mL (≈ 3.39 µM)
ID50 (Oryctolagus cuniculus [5]): 0.2 µg/mL (≈ 0.565 µM)
